KCNK3 block – human KCNK3 channel inhibition, primary screen. O14649. CHO-KCNK3 thallium flux, FluxOR fluorescence; active compounds read low. B-score at 10 µM. 0.84% of 340,000 active;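 active = B-score under library mean minus 4 SD, starting fluorescence ratio at most library mean plus 5 SD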;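 note: more negative B-score means stronger inhibition of thallium flux through KCNK3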
KCNQ1 block – inhibitors of human KCNQ1 potassium channel. P51787. CHO-K1 KCNQ1, FluxOR thallium flux fluorescence; active compounds read high. 1.3% of 310,000 active. B-score at 10 µM;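 active = compounds whose thallium flux B-score, printed positive for inhibition, exceeds three library SD while starting fluorescence stays within three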;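 note: channel opened by potassium depolarization with thallium stimulus after 20 min compound exposure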
Target sequence (P51787 whole entry, looked up): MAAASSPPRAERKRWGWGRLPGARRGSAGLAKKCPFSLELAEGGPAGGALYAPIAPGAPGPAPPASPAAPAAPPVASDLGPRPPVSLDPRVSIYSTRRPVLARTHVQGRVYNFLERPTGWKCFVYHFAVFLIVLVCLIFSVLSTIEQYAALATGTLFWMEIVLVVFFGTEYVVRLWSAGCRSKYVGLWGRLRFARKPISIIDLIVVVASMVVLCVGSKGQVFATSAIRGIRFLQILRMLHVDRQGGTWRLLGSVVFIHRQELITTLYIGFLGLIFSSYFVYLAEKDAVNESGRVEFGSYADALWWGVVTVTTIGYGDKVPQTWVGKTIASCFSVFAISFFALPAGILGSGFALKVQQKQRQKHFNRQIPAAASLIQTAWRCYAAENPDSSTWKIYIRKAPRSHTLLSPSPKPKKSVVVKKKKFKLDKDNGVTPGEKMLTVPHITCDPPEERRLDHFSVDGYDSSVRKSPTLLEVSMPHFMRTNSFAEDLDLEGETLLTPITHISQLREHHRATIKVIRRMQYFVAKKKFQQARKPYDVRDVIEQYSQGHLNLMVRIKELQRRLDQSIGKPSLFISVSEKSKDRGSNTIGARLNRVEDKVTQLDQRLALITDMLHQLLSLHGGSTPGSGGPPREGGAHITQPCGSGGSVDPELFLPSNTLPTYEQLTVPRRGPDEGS
hERG rescue – shields human hERG channel from block by proarrhythmic agents; CHO-hERG, FluxOR thallium flux, dofetilide IC70 present; activation (rescue from dofetilide block), less the hit threshold, % at 10 µM; 0.51% of 310,000 active;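 active = activation above the mean of controls blocked by dofetilide plus 5 SD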;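 note: thallium influx through hERG after potassium depolarization seen as dye fluorescence rise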
KCNQ1 pot – potentiators or activators of human KCNQ1 potassium channel; B-score at 10 µM; P51787; CHO-K1 KCNQ1, thallium flux FluxOR fluorescence; active compounds read high; AID 2648; 0.35% of 310,000 active;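 active = fluorescence ratio B-score, a plate-corrected score, at least three library SD, with initial intensity B-score within 5 SD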
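assay system = CHO-K1 cells stably expressing KCNQ1 | medium = assay buffer, equal DMSO in all wells | timing = 37 °C overnight plating, 90-min dark dye load, 20-min compound pretreatment | measured by = kinetic FluxOR thallium fluorescence, 10-s 1-Hz baseline, 110-s post-stimulus read | measure = fluorescence change relative to baseline, converted to B score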
Kir21 inh – blocks the mouse Kir2.1 inward-rectifier potassium channel; HEK293-Kir2.1, FluxOR thallium flux fluorescence; active compounds read low; B-score at 10 µM; 0.85% of 310,000 active; AID 1672;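 active = fluorescence ratio B-score at or below minus 3 SD of library scores, with starting-brightness B-score within 2 SD, cut at about -4.2 in these data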;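 note: channel flux triggered by added potassium and thallium sulfate stimulus; B-score of peak minus minimum fluorescence over baseline after thallium stimulus; more negative B-score means stronger Kir2.1 block with less thallium influx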
KCNK9 inh – blocks the human KCNK9 two-pore domain potassium channel; 1.2% of 310,000 active; HEK293 KCNK9, FluxOR thallium flux fluorescence; active compounds read low; B-score at 10 µM; Q9NPC2;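 active = ratio B-score over 3 SD below the library mean, with starting fluorescence within 5 SD of its mean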;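 note: negative B-score means less thallium flux so channel inhibition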
KCNK9 inh conf – human KCNK9 inhibitor confirmation; shares compounds with KCNK9 inh; HEK293 KCNK9 cells, FluxOR thallium flux fluorescence; inhibition, % at 10 µM; 43% of 4,900 active; AID 492992;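 active = thallium signal inhibited by more than 5 SD of the compound-free buffer control wells, on both duplicate plates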;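 note: 0% = assay buffer control wells without compound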
Kir2-1 spec – mouse Kir2.1 off-target activity of KCNK9 modulators; shares compounds with KCNK9 inh; Kir2.1 cells, FluxOR thallium flux fluorescence; inhibition, % at 10 µM; 4% of 4,900 active;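 active = thallium signal drop more than 5 SD beyond the mean of the no-compound control wells, seen in both duplicate plates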;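 note: signal is fluorescence rise after thallium addition divided by baseline fluorescence; plate controls were assay buffer only for no effect and full block by chlorpromazine control for full effect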
HEK293 Tl ctr – second counter-screen for KCNK9 modulators: effect in non-induced cells; shares compounds with KCNK9 inh; non-induced KCNK9-HEK293, FluxOR thallium flux; inhibition, % at 10 µM; 40% of 4,900 active; AID 492997;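 active = thallium signal drop beyond 5 SD of the untreated control mean, on both duplicate plates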;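 note: plate controls were buffer only IC0 wells for no effect and SID17386958 at its maximal inhibitory level for full effect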
KCNK3 confirm – human KCNK3 channel inhibition, confirmation assay; shares compounds with KCNK3 block; CHO-KCNK3 thallium flux, FluxOR fluorescence; 0% buffer, 100% carvedilol maximal block; ratio percent of control, % at 10 µM; 99% of 2,400 active; AID 651638;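 active = ratio percent of control, averaged over triplicates, above buffer control mean plus 5 SD, cut at about 64% in these data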;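 note: ratio is the fluorescence rise from min to max over baseline after thallium stimulus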
KCNK3 noninduced – activity in cells without induced KCNK3 expression | AID 651747 | 40% of 2,400 active | shares compounds with KCNK3 block | thallium flux ratio (lower = more inhibition) at 10 µM | non-induced KCNK3 parental cells, FluxOR thallium flux; active compounds read low;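 active = thallium flux ratio, averaged over three wells, more than 5 SD below the buffer control mean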;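 note: host cells are CHO cells without KCNK3 induction; ratio is peak minus trough fluorescence over baseline then normalized to buffer controls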
Numbers without * were called inactive; i = inactive; . = not tested or not shown. Only some compounds are listed: those with a hit (about 3.8% of all), similar ones and a draw of the others.

SMILES	KCNK3 block	KCNQ1 block	hERG rescue	KCNQ1 pot	Kir21 inh	KCNK9 inh	KCNK9 inh conf	Kir2-1 spec	HEK293 Tl ctr	KCNK3 confirm	KCNK3 noninduced
O=C(O)c1ccc(N2C(=O)CC(N3C(=O)/C(=C/c4ccc(Cl)cc4)SC3=S)C2=O)cc1 (centres undefined)	i	i	-8.8	i	0.58	i	i	i	i	.	.
CN(CC(=O)Nc1ccc([N+](=O)[O-])cc1Br)Cc1c(F)cccc1Cl	-10.1*	i	-18.2	i	2	-14.8*	i	i	43.0%*	94.7*	0.156*
COc1ccc(S(=O)(=O)NCCSc2ccccc2)cc1OC	i	i	-13.4	i	0.17	i	.	.	.	.	.
N#CC(C#N)=c1ccc2c(c1)N1C3=C(CCCC3)CC3CCCCC31N=2 (centres undefined)	-9.75*	14*	-28.4	i	1.1	-15.9*	67.0%*	i	45.0%*	130.3*	0.11*
COc1ccc(C(=O)N2CCCC(Nc3ccc(C)c(C)c3)C2)cc1F (centres undefined)	i	i	-13.9	i	0	i	.	.	.	.	.
N#C/C(=C/c1ccc(Sc2nc3ccccc3[nH]2)o1)c1cccc(F)c1	-9.76*	13*	-15.3	i	0.68	i	i	i	i	122.0*	i
NS(=O)(=O)OCC(Cc1ccccc1)N1C(=O)c2ccccc2C1=O (centres undefined)	i	i	-4.1	i	-0.44	i	.	.	.	.	.
COc1ccc(/C=N/NC(=O)c2ccccc2OCc2ccccc2)c(OC)c1	-12.5*	11*	-19.6	i	0.03	-20.7*	72.5%*	i	i	126.0*	0.141*
O=C(NNC(=O)c1ccccc1O)c1ccc(Cl)c(S(=O)(=O)N2CCc3ccccc32)c1	-14.1*	14*	-29.6	i	0.27	-9.65*	31.5%*	i	i	116.3*	0.14*
CN(C)c1nc(Nc2ccccc2)nc(N(C)C)n1	i	i	-11.4	i	1.1	i	.	.	.	.	.
CC(C)=CCOc1ccc2ccc(=O)oc2c1	-9.25*	i	-5.6	i	0.47	-11.6*	37.0%*	i	34.5%*	118.7*	i
Cc1cc(C)c2c(=O)cc(C(=O)NCc3ccccc3)oc2c1	i	i	-3.7	i	0.89	i	.	.	.	.	.
Cc1ccc(Cl)cc1NC(=S)N(Cc1ccco1)C(C)c1cccs1 (centres undefined)	-10.9*	i	-8.6	i	-0.51	-9.64*	47.0%*	i	37.0%*	124.0*	0.155*
Cc1ccc(C(=O)NC(=S)NNC(=O)c2ccccc2O)cc1	i	i	-11.5	i	-0.33	i	.	.	.	.	.
COc1ccc(C(=O)C2CCCN(C(=O)C3=CCCC3)C2)c(C)c1 (centres undefined)	i	i	-14.0	i	1.99	i	i	i	i	.	.
CCC1CCCCN1C(=O)COc1ccccc1NC(C)=O (centres undefined)	i	i	-7.4	i	-0.37	i	.	.	.	.	.
CN(CC(=O)Nc1cccc(C(F)(F)F)c1)Cc1ccccc1	-12.5*	i	-8.2	i	-0.92	-14.9*	63.5%*	i	41.0%*	106.3*	i
CCC(CC)COC(=O)C(C#N)c1nc2ccccc2nc1N1CCOCC1 (centres undefined)	-11.6*	i	-18.6	i	-0.11	-15.8*	66.5%*	i	49.0%*	104.3*	0.128*
CCc1ccc(NC(=O)CN(N=Nc2nonc2C)c2nonc2C)cc1	-11.4*	i	-14.2	i	0.58	-8.99*	64.0%*	i	33.5%*	115.3*	i
CCc1nc(N2CCCCC2)c2oc3ccccc3c2n1	i	i	-5.8	i	-0.01	i	.	.	.	.	.
COc1cccc(/C=N/Nc2ncnc3scc(-c4ccccc4)c23)c1O	i	i	-6.2	i	-0.58	i	i	i	i	.	.
CC(C)(c1ccccc1)c1ccc(OCCn2cnc3ccccc3c2=O)cc1	-13.3*	i	-9.8	i	-0.77	i	i	i	40.0%*	72.7*	0.149*
C=CCNc1nc(SC)nc2ccsc12	i	i	-7.3	i	1.3	i	.	.	.	.	.
CC(C)(C)c1ccc(CSc2nnc(-c3ccccn3)n2Cc2ccco2)cc1	i	i	-16.0	i	-1.15	-10.8*	65.5%*	42.0%*	40.5%*	126.0*	0.144*
CCc1ccccc1NC(=S)N=Nc1c(O)n(C)c2ccc(S(=O)(=O)N3CCOCC3)cc12	i	i	-2.3	i	-0.25	i	.	.	.	.	.
SMILES	KCNK3 block	KCNQ1 block	hERG rescue	KCNQ1 pot	Kir21 inh	KCNK9 inh	KCNK9 inh conf	Kir2-1 spec	HEK293 Tl ctr	KCNK3 confirm	KCNK3 noninduced
COC(=O)c1sc2nc(N3CCCCC3)c3c(c2c1N)CCCC3	-11.2*	i	-9.4	i	-0.67	i	.	.	.	103.7*	i
CCc1cccc(CC)c1NC(=O)c1cccc(NC(=O)c2ccccc2)c1	i	i	-6.2	i	1.29	-8.6*	64.5%*	i	i	81.3*	i
CC(=O)c1cccc(NC(=S)NCc2ccccc2)c1	i	i	-5.3	i	1.01	i	.	.	.	.	.
COC(=O)c1ccc(COc2cc(O)c3c(c2)OC(C)(C)CC3=O)cc1	i	i	-5.8	i	0	i	.	.	.	.	.
CC(C1CC1)N(Cc1ccccc1)C(=S)Nc1cccc(C(F)(F)F)c1 (centres undefined)	-9.15*	i	-5.6	i	-0.62	-13*	56.5%*	i	39.0%*	124.7*	i
CCCOc1ccccc1Cn1c(=O)oc2ccc(C)cc21	-8.71*	i	-18.3	16*	-1.01	-10.1*	52.5%*	i	46.0%*	115.3*	i
CCCCC(=O)Nc1cccc(-c2nnc(-c3ccccc3)o2)c1	i	i	-24.8	i	-0.61	-6.65*	.	.	.	123.3*	i
